Calls of active or inactive are those of the source. How the calls were made is not given here.
Tests used:
MDCK = assay: Cytotoxicity against dog MDCK cells assessed as alteration of cell morphology up to 100 uM by microscopic analysis; assay type: cell-based, Canis lupus familiaris
Method in brief: (§1)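 Uninfected host-cell cultures were exposed to compound and examined by microscopy. Cytotoxicity was expressed as the minimum cytotoxic concentration (MCC) causing a microscopically detectable alteration of normal cell morphology.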

Human alphaherpesvirus 2 = assay: Antiviral activity against Herpes simplex virus 2 G infected in human HEL cells assessed as reduction of virus-induced cytopathogenicity at 250 uM; assay type: functional, organism-based; details: strain G
Method in brief: (§2)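 Confluent monolayers (HEL fibroblasts, Vero, or HeLa cells as listed) were infected with 100 CCID50 of virus in the presence of varying compound concentrations. Virus-induced cytopathicity or plaque formation was scored once cytopathicity was complete in untreated infected controls. EC50 was taken as the concentration reducing cytopathogenicity or plaque formation by 50%.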

Feline coronavirus = assay: Antiviral activity against Feline coronavirus infected in cat CRFK cells assessed as reduction of virus-induced cytopathogenicity at 250 uM; assay type: functional, organism-based
Human alphaherpesvirus 1 [1] = assay: Antiviral activity against Herpes simplex virus 1 KOS infected in human HEL cells assessed as reduction of virus-induced cytopathogenicity at 250 uM; assay type: functional, organism-based; method in brief: as §2
Felid alphaherpesvirus 1 = assay: Antiviral activity against Feline herpes virus infected in cat CRFK cells assessed as reduction of virus-induced cytopathogenicity at 250 uM; assay type: functional, organism-based
[2] = system: Vesicular stomatitis virus; assay: Antiviral activity against Vesicular stomatitis virus infected in human HeLa cells assessed as reduction of virus-induced cytopathogenicity at 250 uM; assay type: functional, organism-based
Method in brief: (§3)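 Confluent cell monolayers were infected with 100 CCID50 of virus while exposed to varying compound concentrations. Cytopathicity was scored once it was complete in untreated infected controls. EC50 was taken as the concentration that reduced virus-induced cytopathogenicity by 50%.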

[3] = system: Mammalian orthoreovirus 1; assay: Antiviral activity against Reovirus 1 infected in african green monkey Vero cells assessed as reduction of virus-induced cytopathogenicity at 250 uM; assay type: functional, organism-based; method in brief: as §2
HeLa = assay: Cytotoxicity against human HeLa cells assessed as alteration of cell morphology up to 100 uM by microscopic analysis; assay type: cell-based; method in brief: as §1
Punta Toro virus = assay: Antiviral activity against Punta Toro virus infected in african green monkey Vero cells assessed as reduction of virus-induced cytopathogenicity at 250 uM; assay type: functional, organism-based; method in brief: as §2
[4] = Cytotoxicity against cat CRFK cells assessed as alteration of cell morphology up to 100 uM by microscopic analysis; assay type: cell-based, Felis catus; method in brief: as §1
[5] = system: Human immunodeficiency virus 1; assay: Antiviral activity against Human immunodeficiency virus 1 3B infected in human CEM cells assessed as reduction of virus-induced giant cell formation at 250 uM after 4 to 5 days; assay type: functional, organism-based; details: CCRF-CEM
Method in brief: (§4)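 CEM cells at 3 × 10^5 cells/mL were infected with HIV at 100 CCID50 per mL in the presence of compound dilutions. They were held 4–5 days at 37 °C in humidified CO2. Syncytium (giant cell) formation was scored microscopically, and EC50 was taken as the concentration inhibiting giant cell formation by 50%.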

Coxsackievirus B4 = assay: Antiviral activity against Coxsackievirus B4 infected in african green monkey Vero cells assessed as reduction of virus-induced cytopathogenicity at 250 uM; assay type: functional, organism-based; method in brief: as §2
Influenza B virus = assay: Antiviral activity against Influenza B virus infected in dog MDCK cells assessed as reduction of virus-induced cytopathogenicity at 250 uM; assay type: functional, organism-based; method in brief: as §3
[6] = system: Human immunodeficiency virus 2; assay: Antiviral activity against Human immunodeficiency virus 2 ROD infected in human CEM cells assessed as reduction of virus-induced giant cell formation at 250 uM after 4 to 5 days; assay type: functional, organism-based; details: CCRF-CEM; method in brief: as §4
Influenza A virus [7] = assay: Antiviral activity against Influenza A virus H1N1 infected in dog MDCK cells assessed as reduction of virus-induced cytopathogenicity at 250 uM; assay type: functional, organism-based; method in brief: as §3
Human alphaherpesvirus 1 [8] = assay: Antiviral activity against thymidine kinase-deficient, ACV-resistant Herpes simplex virus 1 KOS infected in human HEL cells assessed as reduction of virus-induced cytopathogenicity at 250 uM; assay type: functional, organism-based; method in brief: as §3
Sindbis virus = assay: Antiviral activity against Sindbis virus infected in african green monkey Vero cells assessed as reduction of virus-induced cytopathogenicity at 250 uM; assay type: functional, organism-based; method in brief: as §2
[9] = system: Vesicular stomatitis virus; assay: Antiviral activity against Vesicular stomatitis virus infected in human HEL cells assessed as reduction of virus-induced cytopathogenicity at 250 uM; assay type: functional, organism-based; method in brief: as §3
Human respirovirus 3 = assay: Antiviral activity against Parainfluenza virus 3 infected in african green monkey Vero cells assessed as reduction of virus-induced cytopathogenicity at 250 uM; assay type: functional, organism-based; method in brief: as §2
Influenza A virus [10] = assay: Antiviral activity against Influenza A virus H3N2 infected in dog MDCK cells assessed as reduction of virus-induced cytopathogenicity at 250 uM; assay type: functional, organism-based; method in brief: as §3
[11] = system: Respiratory syncytial virus; assay: Antiviral activity against Respiratory syncytial virus long infected in human HeLa cells assessed as reduction of virus-induced cytopathogenicity at 250 uM; assay type: functional, organism-based; method in brief: as §2
Vero = assay: Cytotoxicity against african green monkey Vero cells assessed as alteration of cell morphology up to 100 uM by microscopic analysis; assay type: cell-based; details: chlorocebus sabaeus; method in brief: as §1
HEL = assay: Cytotoxicity against human HEL cells assessed as alteration of cell morphology up to 100 uM by microscopic analysis; assay type: cell-based; method in brief: as §1

Structure (SMILES)	Activity (MDCK)	inhibition (Human alphaherpesvirus 2)	inhibition (Feline coronavirus)	inhibition (Human alphaherpesvirus 1 [1])	inhibition (Felid alphaherpesvirus 1)	inhibition [2]	inhibition [3]	Activity (HeLa)	inhibition (Punta Toro virus)	Activity [4]	inhibition [5]	inhibition (Coxsackievirus B4)	inhibition (Influenza B virus)	inhibition [6]	inhibition (Influenza A virus [7])	inhibition (Human alphaherpesvirus 1 [8])	inhibition (Sindbis virus)	inhibition [9]	inhibition (Human respirovirus 3)	inhibition (Influenza A virus [10])	also measured
CCOc1ccc(NC(=O)[C@H]2C[C@H](P(=O)(OCC)OCC)N(C)O2)cc1 (mixture of isomers)	Non-toxic	inactive	inactive	inactive	inactive	inactive	inactive	Non-toxic	inactive	Non-toxic	inactive	inactive	inactive	inactive	inactive	inactive	inactive	inactive	inactive	inactive	inhibition [11]: inactive; Activity (Vero): Non-toxic; Activity (HEL): Non-toxic
CCOP(=O)(OCC)[C@H]1C[C@H](C(=O)Nc2cc(OC)cc(OC)c2)ON1C (mixture of isomers)	Non-toxic	inactive	inactive	inactive	inactive	inactive	inactive	Non-toxic	inactive	Non-toxic	inactive	inactive	inactive	inactive	inactive	inactive	inactive	inactive	inactive	inactive	inhibition [11]: inactive; Activity (Vero): Non-toxic; Activity (HEL): Non-toxic
CCOP(=O)(OCC)[C@@H]1C[C@H](C(=O)Nc2cc(OC)cc(OC)c2)ON1C (mixture of isomers)	Non-toxic	inactive	inactive	inactive	inactive	inactive	inactive	Non-toxic	inactive	Non-toxic	inactive	inactive	inactive	inactive	inactive	inactive	inactive	inactive	inactive	inactive	inhibition [11]: inactive; Activity (Vero): Non-toxic; Activity (HEL): Non-toxic
CCOP(=O)(OCC)[C@@H]1C[C@H](C(=O)Nc2ccccc2C(C)=O)ON1C (mixture of isomers)	Non-toxic	inactive	inactive	inactive	inactive	inactive	inactive	Non-toxic	inactive	Non-toxic	inactive	inactive	inactive	inactive	inactive	inactive	inactive	inactive	inactive	inactive	inhibition [11]: inactive; Activity (Vero): Non-toxic; Activity (HEL): Non-toxic
CCOP(=O)(OCC)[C@H]1C[C@H](C(=O)Nc2cccc(C(C)=O)c2)ON1C (mixture of isomers)	Non-toxic	inactive	inactive	inactive	inactive	inactive	inactive	Non-toxic	inactive	Non-toxic	inactive	inactive	inactive	inactive	inactive	inactive	inactive	inactive	inactive	inactive	inhibition [11]: inactive; Activity (Vero): Non-toxic; Activity (HEL): Non-toxic
CCOP(=O)(OCC)[C@@H]1C[C@H](C(=O)Nc2cccc(C)c2)ON1C (mixture of isomers)	Non-toxic	inactive	inactive	inactive	inactive	inactive	inactive	Non-toxic	inactive	Non-toxic	inactive	inactive	inactive	inactive	inactive	inactive	inactive	inactive	inactive	inactive	inhibition [11]: inactive; Activity (Vero): Non-toxic; Activity (HEL): Non-toxic
CCOP(=O)(OCC)[C@@H]1C[C@H](C(=O)Nc2ccc(C)cc2)ON1C (mixture of isomers)	Non-toxic	inactive	inactive	inactive	inactive	inactive	inactive	Non-toxic	inactive	Non-toxic	inactive	inactive	inactive	inactive	inactive	inactive	inactive	inactive	inactive	inactive	inhibition [11]: inactive; Activity (Vero): Non-toxic; Activity (HEL): Non-toxic
CCOP(=O)(OCC)[C@@H]1C[C@H](C(=O)Nc2cccc(OC)c2)ON1C (mixture of isomers)	Non-toxic	inactive	inactive	inactive	inactive	inactive	inactive	Non-toxic	inactive	Non-toxic	inactive	inactive	inactive	inactive	inactive	inactive	inactive	inactive	inactive	inactive	inhibition [11]: inactive; Activity (Vero): Non-toxic; Activity (HEL): Non-toxic

From ChEMBL document CHEMBL2331506, “Design, synthesis, antiviral and cytostatic evaluation of novel isoxazolidine nucleotide analogues with a carbamoyl linker” (Bioorg Med Chem, 2013)
